Structures are written as SMILES. pIC50: −log10 of the molar value. Structures can show the parent of a compound that is named as a salt. Active and inactive are the calls of the source. The calls are words filed in the database; no cut-off is given here. Residues, ends and D or L forms follow the SMILES beside them. *: point of attachment. Cbz = O=C(OCc1ccccc1)*; Tfa = O=C(C(F)(F)F)*; NHiPr = CC(C)N* A value given as a limit tells only on which side of the number the result lay.

One series has as its target T1, NAD-dependent protein deacetylase sirtuin-2 (Homo sapiens) (UniProt Q8IXJ6).
T1 sequence (whole entry): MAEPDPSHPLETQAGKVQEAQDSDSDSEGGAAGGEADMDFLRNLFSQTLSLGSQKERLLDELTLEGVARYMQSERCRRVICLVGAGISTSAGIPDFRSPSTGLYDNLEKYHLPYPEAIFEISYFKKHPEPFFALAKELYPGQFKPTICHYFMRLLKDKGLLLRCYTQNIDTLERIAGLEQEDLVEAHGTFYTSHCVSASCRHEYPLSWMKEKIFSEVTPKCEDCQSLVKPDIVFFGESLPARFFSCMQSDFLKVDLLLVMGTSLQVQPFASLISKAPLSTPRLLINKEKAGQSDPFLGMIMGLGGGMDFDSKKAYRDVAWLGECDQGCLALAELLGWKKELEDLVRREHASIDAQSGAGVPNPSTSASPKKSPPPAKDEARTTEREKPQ
Briefly: Inhibition of human C-terminal His-tagged SIRT2 (50 to 356 residues) expressed in Escherichia coli using Ac-Gln-Pro-Lys-Lys(pro)-AMC (oxo-11) as substrate at 10 uM by fluorescence assay relative to control.
Conditions: not given
Usually inhibition stands for the change of the read-out against control, counted positive when it falls. The molecule `CC(C)NC(=O)[C@H](Cc1c[nH]c2ccccc12)NC(=O)[C@H](CCCCNC(N)=S)NC(=O)OCc1ccccc1` gave an inhibition of 28%.
Molecule `CCNC(=S)NCCCC[C@H](NC(=O)OCc1ccccc1)C(=O)N[C@@H](Cc1c[nH]c2ccccc12)C(=O)NC(C)C` displayed an inhibition of 71%.

Another series deals with T1, NAD-dependent protein deacetylase sirtuin-2 (Homo sapiens). The experiment in a line: Inhibition of human C-terminal His-tagged SIRT2 (50 to 356 residues) expressed in Escherichia coli using Ac-Gln-Pro-Lys-Lys(pro)-AMC (oxo-11) as substrate at 100 uM by fluorescence assay relative to control.
Conditions: not given
As to `CC(C)NC(=O)[C@H](Cc1c[nH]c2ccccc12)NC(=O)[C@H](CCCCNC(=O)C(F)(F)F)NC(=O)OCc1ccccc1` (Cbz-Lys(Tfa)-Trp-NHiPr), the inhibition was 3%.
For the molecule `CC(C)NC(=O)[C@H](Cc1c[nH]c2ccccc12)NC(=O)[C@H](CCCCNC(=O)C(F)F)NC(=O)OCc1ccccc1`, the inhibition amounted to 17%.

System in another series: not listed separately
The experiment in a line: Metabolic stability of compound in human serum assessed as half life incubated for >10 mins measured after 90 mins by HPLC analysis. Format: ADME, cell-free.
Conditions: not given
The half-life is the time in which the quantity being followed falls by half. For the molecule `CC(C)NC(=O)[C@H](Cc1c[nH]c2ccccc12)NC(=O)[C@H](CCCCNC(N)=S)NC(=O)OCc1ccccc1`, the half-life is > 7 h.
The same measure, in the same setting: the same measure for `CCNC(=S)NCCCC[C@H](NC(=O)OCc1ccccc1)C(=O)N[C@@H](Cc1c[nH]c2ccccc12)C(=O)NC(C)C`: < 1 h.

In a further series the target is T2, NAD-dependent protein deacetylase sirtuin-1 (Homo sapiens, UniProt Q96EB6).
T2 sequence (Q96EB6 whole entry): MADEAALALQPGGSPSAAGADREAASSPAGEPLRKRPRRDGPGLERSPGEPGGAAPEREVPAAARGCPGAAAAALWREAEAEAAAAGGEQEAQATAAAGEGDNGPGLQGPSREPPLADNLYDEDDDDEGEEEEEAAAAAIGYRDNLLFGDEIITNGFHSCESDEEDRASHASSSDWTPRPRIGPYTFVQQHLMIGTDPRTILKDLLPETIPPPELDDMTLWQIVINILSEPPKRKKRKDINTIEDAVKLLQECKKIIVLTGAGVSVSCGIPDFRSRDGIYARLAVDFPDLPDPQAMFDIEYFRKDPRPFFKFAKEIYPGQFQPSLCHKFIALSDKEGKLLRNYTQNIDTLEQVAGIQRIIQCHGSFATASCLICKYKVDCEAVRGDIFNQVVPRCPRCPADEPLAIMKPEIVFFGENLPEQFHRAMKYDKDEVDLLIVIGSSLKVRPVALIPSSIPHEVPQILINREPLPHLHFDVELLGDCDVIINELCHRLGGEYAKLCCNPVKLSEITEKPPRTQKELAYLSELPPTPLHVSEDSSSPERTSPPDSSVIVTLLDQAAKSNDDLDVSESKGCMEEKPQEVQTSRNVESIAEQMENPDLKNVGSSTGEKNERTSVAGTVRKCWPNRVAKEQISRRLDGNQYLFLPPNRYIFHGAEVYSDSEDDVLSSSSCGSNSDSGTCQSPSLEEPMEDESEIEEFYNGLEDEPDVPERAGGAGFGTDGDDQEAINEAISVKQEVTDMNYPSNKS
The experiment in a line: Inhibition of human recombinant N-terminal GST-tagged SIRT1 (193 to 741 residues) expressed in Escherichia coli using Ac-Gln-Pro-Lys-Lys(Ac)-AMC (oxo-10) as substrate by fluorescence assay.
Conditions: not given
One may read the pIC50 as the IC50 on a negative log10 scale, so that one unit is a factor of ten. For the molecule `CC(C)NC(=O)[C@H](Cc1c[nH]c2ccccc12)NC(=O)[C@H](CCCCNC(N)=S)NC(=O)OCc1ccccc1`, the pIC50 was 6.01.
On the same count and under the same terms, the same measure for `CCNC(=S)NCCCC[C@H](NC(=O)OCc1ccccc1)C(=O)N[C@@H](Cc1c[nH]c2ccccc12)C(=O)NC(C)C`: 5.72.

Another series deals with T3, NAD-dependent protein deacetylase sirtuin-3, mitochondrial (Homo sapiens) (UniProt Q9NTG7).
T3 sequence (whole entry): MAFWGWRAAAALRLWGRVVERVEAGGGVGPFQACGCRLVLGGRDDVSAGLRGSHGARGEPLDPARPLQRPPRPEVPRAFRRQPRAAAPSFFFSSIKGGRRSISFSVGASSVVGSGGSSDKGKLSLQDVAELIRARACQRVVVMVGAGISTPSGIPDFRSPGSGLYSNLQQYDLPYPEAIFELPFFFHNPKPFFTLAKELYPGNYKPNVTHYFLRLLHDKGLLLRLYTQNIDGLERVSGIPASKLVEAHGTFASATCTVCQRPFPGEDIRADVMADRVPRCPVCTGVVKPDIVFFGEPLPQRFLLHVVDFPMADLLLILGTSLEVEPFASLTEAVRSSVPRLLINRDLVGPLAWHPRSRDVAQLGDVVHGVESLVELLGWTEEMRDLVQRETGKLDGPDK
Briefly: Inhibition of human N-terminal GST-tagged SIRT3 (102 to 399 residues) expressed in Escherichia coli using Ac-Gln-Pro-Lys-Lys(but)-AMC (oxo-12) as substrate at 10 uM by fluorescence assay relative to control.
Conditions: not given
In the case of `CC(C)NC(=O)[C@H](Cc1c[nH]c2ccccc12)NC(=O)[C@H](CCCCNC(N)=S)NC(=O)OCc1ccccc1`, the inhibition turned out to be 2%.
The same measure, in the same setting: the same measure for `CCNC(=S)NCCCC[C@H](NC(=O)OCc1ccccc1)C(=O)N[C@@H](Cc1c[nH]c2ccccc12)C(=O)NC(C)C`: 2%.

In the next series the target is T4, NAD-dependent protein deacetylase sirtuin-1 (Homo sapiens) (UniProt Q96EB6).
T4 sequence (whole entry): T2 sequence (Q96EB6 whole entry)
The experiment in a line: Inhibition of human N-terminal GST-tagged SIRT1 (193 to 741 residues) expressed in Escherichia coli preincubated with NAD+ for 30 mins using Ac-Gln-Pro-Lys-Lys(Ac)-AMC (oxo-10) as substrate at 1 to 100 uM measured after 90 mins by fluorescence assay. The following applies: dose microM 1-100, time 120.0 min. The gist of the method:
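Recombinant SIRT1 (100 nM) preincubated 30 min with compound, either with or without NAD+ (500 μM), before the fluorogenic deacetylation read-out. Single-dose %-inhibition. Two independent experiments in duplicate, standard deviation.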
Consider `CC(C)NC(=O)[C@H](Cc1c[nH]c2ccccc12)NC(=O)[C@H](CCCCNC(N)=S)NC(=O)OCc1ccccc1`, for which the inhibition entry was “Active”.
Still for that read-out and setting: the same measure for `CC(C)NC(=O)[C@H](Cc1c[nH]c2ccccc12)NC(=O)[C@H](CCCCNC(=O)C(F)(F)F)NC(=O)OCc1ccccc1` (Cbz-Lys(Tfa)-Trp-NHiPr): “inactive”.
The same measure, in the same setting: the same measure for `CCNC(=S)NCCCC[C@H](NC(=O)OCc1ccccc1)C(=O)N[C@@H](Cc1c[nH]c2ccccc12)C(=O)NC(C)C`: “Active”; for `CC(C)NC(=O)[C@H](Cc1c[nH]c2ccccc12)NC(=O)[C@H](CCCCNC(=O)C(F)F)NC(=O)OCc1ccccc1`: “inactive”.

The next series deals with T3, NAD-dependent protein deacetylase sirtuin-3, mitochondrial (Homo sapiens). Briefly: Inhibition of human N-terminal GST-tagged SIRT3 (102 to 399 residues) expressed in Escherichia coli using Ac-Gln-Pro-Lys-Lys(but)-AMC (oxo-12) as substrate at 100 uM by fluorescence assay relative to control.
Conditions: not given
Regarding `CC(C)NC(=O)[C@H](Cc1c[nH]c2ccccc12)NC(=O)[C@H](CCCCNC(=O)C(F)(F)F)NC(=O)OCc1ccccc1` (Cbz-Lys(Tfa)-Trp-NHiPr), the inhibition is 5%.
With `CC(C)NC(=O)[C@H](Cc1c[nH]c2ccccc12)NC(=O)[C@H](CCCCNC(=O)C(F)F)NC(=O)OCc1ccccc1`, the inhibition stood at 9%.

Another series has as its target T4, NAD-dependent protein deacetylase sirtuin-1 (Homo sapiens). Briefly: Inhibition of human recombinant N-terminal GST-tagged SIRT1 (193 to 741 residues) expressed in Escherichia coli using Ac-Gln-Pro-Lys-Lys(Ac)-AMC (oxo-10) as substrate at 100 uM by fluorescence assay relative to control.
Conditions: not given
As to `CC(C)NC(=O)[C@H](Cc1c[nH]c2ccccc12)NC(=O)[C@H](CCCCNC(=O)C(F)(F)F)NC(=O)OCc1ccccc1` (Cbz-Lys(Tfa)-Trp-NHiPr), the inhibition was 24%.
On the same count and under the same terms, with `CC(C)NC(=O)[C@H](Cc1c[nH]c2ccccc12)NC(=O)[C@H](CCCCNC(=O)C(F)F)NC(=O)OCc1ccccc1` the figure was 29%.

System in the next series: not listed separately
Briefly: Metabolic stability of compound in human serum assessed as drug degradation incubated for >10 mins measured after 90 mins by HPLC analysis. Format: ADME, cell-free. The following applies: 1.5 h.
Turning to `CCNC(=S)NCCCC[C@H](NC(=O)OCc1ccccc1)C(=O)N[C@@H](Cc1c[nH]c2ccccc12)C(=O)NC(C)C`, the Activity result is “Not Active”.

Another series deals with T4, NAD-dependent protein deacetylase sirtuin-1 (Homo sapiens). The experiment in a line: Inhibition of SIRT1 in HEK293 cells assessed as increase in p53 acetylation co-treated with TSA at 25 uM for 6 hrs by western blot analysis. Format: cell-based.
Conditions: not given
The gist of the method: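 HEK293 cells exposed 6 h to compound at 25 μM together with TSA (1 μM). Whole-cell lysates immunoblotted for Ac-p53 (K382) and total p53. Ratio Ac-p53/p53 normalized to DMSO control. Two independent experiments in duplicate, SEM.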
Background: Immunoblotting shows a protein as a band on a membrane.
Turning to `CC(C)NC(=O)[C@H](Cc1c[nH]c2ccccc12)NC(=O)[C@H](CCCCNC(=O)C(F)(F)F)NC(=O)OCc1ccccc1` (Cbz-Lys(Tfa)-Trp-NHiPr), the inhibition entry was “inactive”.
